# Reference: paper PMC5884014 (Neoplasia (New York, N.Y.), 2017)
# Columns and labels:
# [1] = Toxicology examination: serum biochemistry; assay type: in vivo; details: ICR mice, 5-FU 50 mg/kg i.p., SL-1 30, oxaliplatin 7.5, cisplatin 7.5 mg/kg i.v.
# [2] = test system: RKO cells; test: Comet and modified comet assays; assay type: cell-based, human; details: 24 h, SL-1 0.75 μM, 5-FU […], alone or combined
# How it was run: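 RKO cells were exposed to the test compound and/or 5-FU for 24 h and then processed by comet assay. The read-out was tail moment, reported as means ± SD (n = 3) and compared by Student's t test. Synergy on tail moment was expressed as a combination index (CI).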
# [3] = test system: Caco-2; test: Cytotoxicity assay; assay type: cell-based; details: Homo sapiens, Caco-2, 72 h
# [4] = test system: DLD-1; test: Cytotoxicity assay; assay type: cell-based, human; details: Homo sapiens, DLD-1, 72 h
# [5] = test system: breast carcinoma MX-1 xenografts; details: cited from earlier work
# [6] = test system: RKO; test: Cytotoxicity assay; assay type: cell-based, human; details: Homo sapiens, RKO, 72 h
# [7] = test system: LS174T; test: Cytotoxicity assay; assay type: cell-based, human; details: Homo sapiens, LS174T, 72 h
# [8] = test system: Colo205; test: Cytotoxicity assay; assay type: cell-based, human; details: Homo sapiens, COLO 205, 72 h
# [9] = test system: FHC; test: Cytotoxicity assay; assay type: cell-based, human; details: Homo sapiens, FHC, 72 h
# [10] = test system: H3347; test: Cytotoxicity assay; assay type: cell-based, human; details: Homo sapiens, H3347, 72 h
# [11] = test system: SW620; test: Cytotoxicity assay; assay type: cell-based, human; details: Homo sapiens, SW-620, 72 h
# [12] = test system: HT-29; test: Cytotoxicity assay; assay type: cell-based, human; details: Homo sapiens, HT-29, 72 h
# [13] = test system: LoVo; test: Cytotoxicity assay; assay type: cell-based, human; details: Homo sapiens, LoVo, 72 h
# [14] = test system: pEGFP-N1 plasmid DNA; test: Alkaline agarose gel shift assay; assay type: biochemical; details: 37°C, 2 h
# [15] = test system: RKO xenografts; test: Anticancer activity in xenograft mouse model; assay type: in vivo, nude mice
# [16] = test system: CRC cell lines; test: Cytotoxicity, panel of CRC cell lines; assay type: cell-based; details: Homo sapiens, read-out: IC50 values in CRC cell lines
# [17] = Toxicology examination: histopathology of kidney and liver; assay type: in vivo; details: ICR mice
# [18] = test system: HCT116; test: Cytotoxicity assay; assay type: cell-based, human; details: Homo sapiens, HCT-116, 72 h
# [19] = test system: RKO cells; test: Annexin V staining assay; assay type: cell-based, human
# [20] = Toxicology examination: complete blood counts; assay type: in vivo; details: ICR mice, 5-FU 50 mg/kg i.p., SL-1 30, oxaliplatin 7.5, cisplatin 7.5 mg/kg i.v.
# [21] = test system: pGL4-WT and pGL4-MT luciferase reporters in RKO cells; test: Luciferase reporter assay; assay type: cell-based, human; details: SL-1 for 2 h
structure (smiles),measurement,setting,value
"Cc1cc(NNC(=O)Nc2ccc(N(CCCl)CCCl)cc2)c2cc3c(cc2n1)OCO3 [SL-1, N-{4-[Bis(2-chloroethyl)amino]phenyl}-2-(6-methyl[1,3]-dioxolo[4,5-g]quinolin-8-yl)-hydrazinecarboxamide]",ALP,[1]; 2 days,331.75 ± 27.94 U/l
same,ALT,[1]; 2 days,24.50 ± 2.17 U/l
same,AST,[1]; 2 days,49.00 ± 3.24 U/l
same,BUN,[1]; 2 days,23.05 ± 2.22 mg/dL
same,CRE,[1]; 2 days,0.20 ± 0.00 mg/dL
same,GLU,[1]; 2 days,466.50 ± 146.80 mg/dL
same,ALP,[1]; 14 days,231.00 ± 85.33 U/l
same,BUN,[1]; 14 days,20.05 ± 2.37 mg/dL
same,CRE,[1]; 14 days,0.17 ± 0.06 mg/dL
same,GLU,[1]; 14 days,219.75 ± 35.85 mg/dL
same,GOT/AST,[1]; 14 days,47.50 ± 1.29 U/l
same,GPT/ALT,[1]; 14 days,22.00 ± 8.04 U/l
same,tail moment,[2],5.4 ± 0.8 μm
same,IC50,[3],5490 ± 3070 nM
same,IC50,[4],360 ± 70 nM
same,growth of breast carcinoma MX-1 xenografts,[5],complete tumor remission
same,IC50,[6],200 ± 80 nM
same,IC50,[7],4550 ± 1010 nM
same,IC50,[8],460 ± 100 nM
same,IC50,[9],71500 ± 8360 nM
same,IC50,[10],230 ± 30 nM
same,IC50,[11],140 ± 60 nM
same,IC50,[12],530 ± 110 nM
same,IC50,[13],610 ± 30 nM
same,concentration that induced moderate levels of ICLs,[14],0.05 µM
same,tumor suppression,"[15]; RKO xenograft (Figure 6A), SL-1 30 mg/kg Q2D×7 i.v., oxaliplatin 7.5 mg/kg, 5-FU 50 mg/kg",61.8%
same,tumor growth suppression,"[15]; RKO xenograft, nude mice, day 29, SL-1 30 mg/kg i.v. every other day 7 times",approximately 65%
same,IC50,[16],140 to 5490 nM
same,liver histopathology,[17]; 2-day test,liver damage was insignificant
same,kidney histopathology,[17]; 2 days after single dose,insignificant morphological injury in the kidney
same,"histopathological examination, overall",[17]; SL-1 30 mg/kg i.v.,no obvious nephrotoxicity or hepatotoxicity
same,IC50,[18],340 ± 60 nM
same,mode of cell death,[19],primarily triggered apoptosis
same,BASO,[20]; 2 days,0.00 ± 0.00 10^9/l
same,EO,[20]; 2 days,0.09 ± 0.03 10^9/l
same,HCT,[20]; 2 days,38.32 ± 3.18%
same,HGB,[20]; 2 days,12.34 ± 1.35 g/dL
same,LYMPH,[20]; 2 days,3.55 ± 0.98 10^9/l
same,MCH,[20]; 2 days,15.88 ± 0.48 pg
same,MCHC,[20]; 2 days,25.86 ± 1.72 g/dL
same,MCV,[20]; 2 days,58.18 ± 3.66 fL
same,MONO,[20]; 2 days,0.05 ± 0.03 10^9/l
same,NEUT,[20]; 2 days,0.54 ± 0.20 10^9/l
same,PLT,[20]; 2 days,1742.40 ± 273.56 10^9/l
same,RBC,[20]; 2 days,7.80 ± 1.03 10^12/l
same,WBC,[20]; 2 days,4.81 ± 1.00 10^9/l
same,BASO,[20]; 14 days,0.01 ± 0.01 10^9/l
same,EO,[20]; 14 days,0.13 ± 0.05 10^9/l
same,HCT,[20]; 14 days,46.28 ± 2.32%
same,HGB,[20]; 14 days,13.36 ± 0.74 g/dL
same,LYMPH,[20]; 14 days,4.17 ± 1.28 10^9/l
same,MCH,[20]; 14 days,15.58 ± 0.47 pg
same,MCHC,[20]; 14 days,28.84 ± 0.57 g/dL
same,MCV,[20]; 14 days,53.96 ± 1.92 fL
same,MONO,[20]; 14 days,0.12 ± 0.15 10^9/l
same,NEUT,[20]; 14 days,1.08 ± 0.36 10^9/l
same,PLT,[20]; 14 days,838.80 ± 57.98 10^9/l
same,RBC,[20]; 14 days,8.60 ± 0.68 10^12/l
same,WBC,[20]; 14 days,5.50 ± 1.64 10^9/l
same,"inhibition of luciferase reporter activity, pGL4-WT vs pGL4-MT",[21],inhibited the reporter activity of pGL4-WT more effectively than that of pGL4-MT
